# Source: PubChem BioAssay (several laboratories)
# The entries come from a sample that favours hits as a whole.
# Myeloid diff 2 = myeloid differentiation induction; AID 624256; hit rate 1% among 360,000; ER-HoxA9 myeloid progenitors, lysozyme-GFP differentiation, flow cytometry; calls only at 10 µM;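 active = normalized GFP-positive differentiation at or above the plate's own cutoff, the solvent-only control mean plus 3 SD; inconclusive = no clear call, values can overlap the other calls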;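 also: cells exposed to compound for four days before flow analysis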
# XiGFP reactiv = X-chromosome reactivation activator | XiGFP mouse fibroblasts, % GFP-positive cells imaging, 3 d; cells co-treated with 5-aza-dC sensitizer; scaled so ellipticine positive control = 100% | activation, % at 7.58 µM | hit rate 0.055% among 360,000;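 active = mean normalized replicate activation at least 10% and every replicate at or above 10%; inconclusive = only one of the two criteria met; inactive = mean below 10% and not all replicates reach 10%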;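 also: 0% = median of on-plate neutral control wells and 100% = ellipticine 6 µM median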
#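 Material: XiGFP fibroblasts, SV40-immortalized; Buffer or medium: DMEM containing 5-aza-dC; Compound dosing: single point; Times: 3 days compound exposure.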
# ABCB6 inh MLPCN = blocks the human ABCB6 transporter; K562-ABCB6 porphyrin accumulation, flow cytometry, 1 h; hits give low values; fluorescence ratio to DMSO, % at 10 µM; hit rate 0.19% among 360,000; AID 602162;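 active = fluorescence ratio to DMSO below 75%, the collection mean minus 3 SD; inconclusive = too few cells collected in the well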;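 also: signal is porphyrin accumulated inside mitochondria; 100% equals median channel fluorescence of DMSO control wells; lower ratio means ABCB6 inhibition with less porphyrin fluorescence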
# Target sequence (Q9NP58 whole entry, looked up): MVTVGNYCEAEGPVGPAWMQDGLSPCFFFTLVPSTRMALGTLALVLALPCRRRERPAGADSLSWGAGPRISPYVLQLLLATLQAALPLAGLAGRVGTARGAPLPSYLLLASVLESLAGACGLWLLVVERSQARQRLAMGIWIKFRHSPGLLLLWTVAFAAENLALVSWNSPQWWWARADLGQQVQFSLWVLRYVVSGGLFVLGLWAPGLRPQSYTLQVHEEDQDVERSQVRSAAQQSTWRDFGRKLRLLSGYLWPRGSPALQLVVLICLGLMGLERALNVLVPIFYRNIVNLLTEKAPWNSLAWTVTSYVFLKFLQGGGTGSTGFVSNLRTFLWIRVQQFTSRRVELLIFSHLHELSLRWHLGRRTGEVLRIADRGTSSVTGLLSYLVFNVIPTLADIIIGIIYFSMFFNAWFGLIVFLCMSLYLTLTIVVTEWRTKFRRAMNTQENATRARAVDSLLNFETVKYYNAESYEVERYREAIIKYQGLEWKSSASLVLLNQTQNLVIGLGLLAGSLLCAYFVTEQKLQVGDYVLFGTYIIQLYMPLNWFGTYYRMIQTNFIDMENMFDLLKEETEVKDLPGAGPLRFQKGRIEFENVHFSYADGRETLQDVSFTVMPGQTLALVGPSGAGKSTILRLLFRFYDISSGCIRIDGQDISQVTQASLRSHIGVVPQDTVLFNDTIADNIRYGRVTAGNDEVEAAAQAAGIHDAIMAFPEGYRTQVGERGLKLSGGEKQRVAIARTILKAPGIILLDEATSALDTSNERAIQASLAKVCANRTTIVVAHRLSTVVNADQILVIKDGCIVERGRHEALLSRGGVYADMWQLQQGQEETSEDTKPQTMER
# Myeloid diff CP1 = promotes myeloid progenitor differentiation; ER-HoxA9 myeloid progenitors, GFP/Mac1 double-positive flow; shares compounds with Myeloid diff 2; AID 651706; calls only; hit rate 2% among 2,300;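 active = share of green or green-and-red cells above 9 and 9% in run 1 or 4 and 3% in run 2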
# GFP autofluor = flagged as fluorescent in myeloid differentiation counter-screen. shares compounds with Myeloid diff 2. ER-HoxA9 myeloid progenitors, no estrogen, GFP autofluorescence flow cytometry; vehicle wells 0%, positive control 100%. fluorescence response, % (concentration not given with the values). hit rate 7.4% among 2,300. AID 651707;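 active = over 5% cells positive for green fluorescent reporter, or over 2% positive for both it and APC stain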;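 also: range taken on the double positive population between DMSO and positive control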
# Starred values were filed as active, the others as inactive; i = inactive; ? = inconclusive; nt = no result shown; + = active, no number.
SMILES,Myeloid diff 2,XiGFP reactiv,ABCB6 inh MLPCN,Myeloid diff CP1,GFP autofluor
COc1ccc(CCNC(=O)c2nn(C)cc2Cl)cc1,+,nt,102,i,0
CCOc1ccc(C(=O)NCC(=O)OCc2c(F)cccc2Cl)cc1OCC,i,0,94,i,0
COc1ccccc1CN(Cc1nc2ccccc2c(=O)[nH]1)C(=O)Nc1ccc(C)cc1,i,nt,95,+,0
Cn1cc(CN(CCCN2CCOCC2)C(=S)Nc2cccc(Cl)c2)c2ccccc21,+,0,93,i,0
O=c1[nH]c(=S)[nH]c2nc(-c3cccs3)cc(C(F)(F)F)c12,i,0,103,nt,nt
Cc1noc(C)c1NC(=O)N(C)C[C@@H]1Oc2c(cccc2N(C)C)C(=O)N([C@@H](C)CO)C[C@H]1C,nt,0,nt,nt,nt
CC#CCN1c2ccccc2[C@]23C[C@@H](C(=O)OC)N(C(=O)NC4CCCCC4)C2=NC(C(=O)OC)=C(C(=O)OC)[C@H]13,i,0,96,i,0
Cn1cc(CC(=O)N2CCN(c3ccc(Cl)cc3)CC2)c2ccccc21,i,nt,114,i,1
O=C(NCc1ccccc1)[C@H]1[C@H](CO)[C@H]2Cn3c(cccc3=O)[C@@H]1N2,nt,0,nt,nt,nt
COc1ccc(C(=O)C[n+]2ccc3c(c2)nnn3-c2ccccc2)cc1,+,0,101,i,0
CC(c1ccccc1)n1c(-c2ccccc2F)n[nH]c1=S (stereo not given),i,0,96,nt,nt
COc1ccc2c3c([nH]c2c1)[C@@H](CO)N(C(=O)Nc1c(C)noc1C)CC31CN(CC2CC2)C1,nt,0,nt,nt,nt
O=C(NCC(c1ccco1)N1CCCCC1)c1ccc(S(=O)(=O)Nc2ccccc2)cc1 (stereo not given),i,0,97,nt,nt
C[C@@H]1CN([C@@H](C)CO)C(=O)c2cc(NC(=O)Cn3cnnn3)ccc2O[C@@H]1CN(C)S(=O)(=O)c1ccc(Cl)cc1,nt,0,nt,nt,nt
COc1ccc(-c2sc3cc(OC)c(OC)cc3c2-c2ccc(O)cc2)cc1,i,1,100,i,0
COCC(=O)N1CC2(C1)[C@H](c1ccc(C3=CCCC3)cc1)[C@H](CO)N2C(=O)COC,nt,0,nt,nt,nt
C/C=C/c1cnc2c(c1)C(=O)N([C@H](C)CO)C[C@H](C)[C@@H](CN(C)C(=O)Cc1ccccc1)O2,nt,0,nt,nt,nt
CCNc1nc(SCC(N)=O)nc2sc3c(c12)CCN(C)C3,i,0,109,i,0
COC(=O)c1cc(-c2c(-c3cc(OC)c(OC)c(OC)c3)noc2C)cc([N+](=O)[O-])c1,i,0,88,i,0
COC(=O)c1cn(NC(=O)c2ccc([N+](=O)[O-])cc2Cl)c(=O)c2ccccc12,+,0,96,i,1
CCC(=O)N(C)C[C@@H]1Oc2cc(C3=CCCC3)ccc2S(=O)(=O)N([C@H](C)CO)C[C@H]1C,nt,-1,nt,nt,nt
NC(=O)NNC1=Nc2cccc3cccc1c23,i,1,101,i,0
C[C@H](CO)N1C[C@H](C)[C@@H](CN(C)CC2CCCCC2)Oc2ccc(NC(=O)C3CC3)cc2CC1=O,nt,0,nt,nt,nt
CN1C(=O)c2cc(NC(=O)c3cccs3)ccc2OC[C@H]2O[C@@H](CC(=O)N3CCOCC3)CC[C@H]21,nt,0,nt,nt,nt
COc1ccc(-n2c(N)c(C(=O)NCc3ccco3)c3nc4ccccc4nc32)cc1OC,+,0,102,i,0
SMILES,Myeloid diff 2,XiGFP reactiv,ABCB6 inh MLPCN,Myeloid diff CP1,GFP autofluor
CC(C)N1C(=O)S/C(=C/c2ccc(Sc3nc4ccccc4[nH]3)o2)C1=O,i,0,98,i,0
O=C(NC1CCCCC1)C(c1ccco1)N(Cc1ccco1)C(=O)c1ccco1 (stereo not given),i,nt,98,i,0
CCN1[C@H](C(=O)Nc2ccccc2)[C@@H](CO)[C@@H]2Cn3c(ccc(-c4ccccc4)c3=O)[C@@H]21,nt,0,nt,nt,nt
CCn1c(=O)c(=O)n(CC)c2cc(S(=O)(=O)Nc3cccc(OC)c3)ccc21,+,nt,99,i,0
O=C(Nc1ccccc1)c1ccc2nc(-c3ccco3)c(-c3ccco3)nc2c1,i,nt,85,i,0
COc1ccc(CN(C)C[C@H]2Oc3ccc(NS(=O)(=O)c4ccc(C)cc4)cc3C(=O)N([C@H](C)CO)C[C@H]2C)cc1,nt,-1,nt,nt,nt
N#CC1=C(N)SC(N)=C(C#N)C1Cc1ccccc1,i,nt,112,nt,nt
CO[C@@H](CN(C)C(=O)C1CC1)[C@@H](C)CN(C(=O)Nc1ccc(C(F)(F)F)cc1)[C@H](C)CO,nt,0,nt,nt,nt
C[C@H](CO)N1C[C@H](C)[C@@H](CN(C)C(=O)Nc2ccc(N3CCCCC3)cc2)OCc2cn(nn2)CCCC1=O,nt,0,nt,nt,nt
C[C@H](CO)N1C[C@H](C)[C@@H](CN(C)S(=O)(=O)Cc2ccccc2)OCc2ccccc2-c2c(n(C)c3ccccc23)C1=O,nt,-1,nt,nt,nt
CCOC(=O)C1CCN(C(=O)COc2ccc(Cl)cc2Cl)CC1,i,nt,97,i,0
COCC(=O)N(C)C[C@@H]1Oc2ncc(-c3ccccc3C)cc2C(=O)N([C@H](C)CO)C[C@H]1C,nt,-1,nt,nt,nt
COc1ccccc1-n1c(SCc2cc(=O)oc3cc(O)ccc23)nc2ccccc2c1=O,i,0,105,nt,nt
CN(C)S(=O)(=O)c1cccc(NC(=O)COC(=O)CCc2nc3ccccc3s2)c1,i,nt,93,i,2
COc1ccc(N2CCN(C(=O)CSc3nnc(CNc4ccccc4)o3)CC2)cc1,i,nt,99,i,1
OC1(CN2CCOCC2)C2CN3CCN(C2)CC1(c1ccccc1)C3 (stereo not given),+,nt,95,i,0
N#Cc1ccc(-c2ccc([C@@H]3[C@H](CO)N4CCCCN(S(=O)(=O)c5ccccc5)C[C@@H]34)cc2)cc1,nt,0,nt,nt,nt
CCCNC(=O)C[C@H]1CC[C@@H]2[C@@H](COc3ccc(NC(=O)Nc4cccc(C)c4)cc3C(=O)N2C)O1,nt,0,nt,nt,nt
Cn1nccc1C(=O)Nc1sc2c(c1C(N)=O)CCCC2,i,0,99,i,0
O=C(O)C1CCCN1S(=O)(=O)c1ccc(Cl)cc1 (stereo not given),i,0,98,nt,nt
CCN(CC)CCOC(=O)c1ccc(N/C=C(/C#N)c2nc(-c3ccc(OC)cc3)cs2)cc1,i,0,437,i,1
Cn1cc(/C=C/c2cc[n+](C)cc2)c2cc(F)ccc21,?,nt,i,nt,nt
COCC#Cc1ccc2c(c1)O[C@@H](CN(C)Cc1ccccc1F)[C@H](C)CN([C@H](C)CO)S2(=O)=O,nt,0,nt,nt,nt
N#C[C@@H]1[C@@H](c2ccc(C3=CCCCC3)cc2)[C@@H](CO)N1C(=O)Cc1ccncc1,nt,0,nt,nt,nt
C=CCNC(=O)c1ccc(N(CC=C)S(C)(=O)=O)cc1,+,nt,94,i,0
O=S(=O)(c1ccc(Cl)cc1)N1CCN(Cc2c[nH]c3ccccc23)CC1,i,nt,97,i,0
O=C(NCc1cccnc1)C1Cc2c(-c3ccc(Cl)cc3)ccnc2O1 (stereo not given),+,0,96,i,0
Cc1ccc(S(=O)(=O)Nc2ccc3c(c2)C(=O)N([C@H](C)CO)C[C@H](C)[C@H](CN(C)C(=O)Nc2c(C)noc2C)OCCCC[C@H](C)O3)cc1,nt,0,nt,nt,nt
CC[C@@]1(C(=O)OC)N[C@H](CN(C)C(=O)COC)[C@@H]2C(=O)N(Cc3ccccc3)C(=O)[C@@H]21,+,0,94,i,7.3*
CCNC(=O)C[C@H]1CC[C@H]2[C@@H](COc3ccc(NC(=O)NC(C)C)cc3C(=O)N2C)O1,nt,0,nt,nt,nt
